Results of several laboratories.
Lines come from different studies, so protocols differ.
Target: G protein-coupled receptor kinase 3 (GRK3, Homo sapiens, UniProt P35626)
One construct used (P35626 1-688): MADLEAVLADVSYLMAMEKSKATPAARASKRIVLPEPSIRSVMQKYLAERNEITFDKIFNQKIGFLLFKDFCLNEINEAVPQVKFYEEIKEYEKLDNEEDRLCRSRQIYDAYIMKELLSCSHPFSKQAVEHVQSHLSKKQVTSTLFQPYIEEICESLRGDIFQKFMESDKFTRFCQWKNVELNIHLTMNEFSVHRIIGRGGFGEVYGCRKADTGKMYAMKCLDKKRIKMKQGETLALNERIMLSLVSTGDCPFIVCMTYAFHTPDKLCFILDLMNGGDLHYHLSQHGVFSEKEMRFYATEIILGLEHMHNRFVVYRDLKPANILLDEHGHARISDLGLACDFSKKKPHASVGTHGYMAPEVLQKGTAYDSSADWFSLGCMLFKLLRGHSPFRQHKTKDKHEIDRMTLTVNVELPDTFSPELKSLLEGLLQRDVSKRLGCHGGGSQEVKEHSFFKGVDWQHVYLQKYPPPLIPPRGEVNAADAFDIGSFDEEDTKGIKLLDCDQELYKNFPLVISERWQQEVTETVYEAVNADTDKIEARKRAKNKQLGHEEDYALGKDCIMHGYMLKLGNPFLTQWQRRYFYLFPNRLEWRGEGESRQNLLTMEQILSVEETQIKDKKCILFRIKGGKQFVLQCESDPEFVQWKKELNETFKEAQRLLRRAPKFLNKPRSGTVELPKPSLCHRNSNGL

Cn1c2c(c3ccc(Cl)c(Cl)c31)C(C#N)C1(CCCCC1)NC2=O (racemic)  ΔTm (thermal stability; DSF; 10 µM): 0.4 °C
CC(C)(O)[C@H]1CC[C@H](Nc2ccc3ncc(-c4cccc(C(F)(F)F)c4)n3n2)CC1  remaining activity (enzyme activity; inhibitor; 1 µM): 107%
COc1cc(Cl)c(C(=O)N[C@@H](CN[C@H]2CC[C@@H](N)CC2)Cc2ccc(C#N)cc2)cc1-c1ccc(CN[C@H](C)c2ccc(C)cc2)o1  remaining activity (enzyme activity; inhibitor; 1 µM): 99%
Cc1sc(C(=O)NC2COC2)cc1-n1cc(NC(=O)Nc2c(F)cccc2Cl)cn1  remaining activity (enzyme activity; inhibitor; 10 µM): 107%
COc1ccc2c(c1)O[C@@H](c1ccc(OC)c(OC)c1)C[C@H]2NC(=O)C1(c2ccc3c(c2)OC(F)(F)O3)CC1  remaining binding (cell-free assay; competition with immobilised ligand; 1 µM): 75%
Cn1c2c(Cl)c(Cl)ccc2c2cc(N)[nH]c(=O)c21  ΔTm (thermal stability; DSF; 10 µM): 0 °C
COc1cc2ncnc(Nc3ccc(Oc4ccccc4)cc3C)c2cc1OC  inhibition (enzyme activity; inhibitor; 1 µM): 1%
CCC1(CC)NC(=O)c2c(c3ccc(Cl)c(Cl)c3n2C)C1C#N (stereo not drawn)  ΔTm (thermal stability; DSF; 10 µM): 0.1 °C
Cc1c(NC(=O)c2cc(C(N)=O)nc3cc(F)ccc23)c(C(F)(F)F)nn1Cc1ccc(C#N)cc1  remaining binding (cell-free assay; competition with immobilised ligand; 1 µM): 89%
CCCS(=O)(=O)Nc1ccc(F)c(C(=O)c2c[nH]c3ncc(-c4ccc(Cl)cc4)cc23)c1F  inhibition (enzyme activity; inhibitor; 1 µM): < 10%
N#CCCc1ccc2c(c1)-c1[nH]c3ccc([N+](=O)[O-])cc3c1CC(=O)N2  remaining signal (cell-free assay; 0.5 µM): 97.1%
Cn1c2c(c3ccc(Cl)c(Cl)c31)C(C#N)C1(CCNCC1)NC2=O (racemic)  ΔTm (thermal stability; DSF; 10 µM): 1.1 °C
Nc1ncnc2occ(-c3ccc(NC(=O)Nc4cc(C(F)(F)F)ccc4F)cc3)c12  remaining signal (cell-free assay; inhibitor; 20 µM): 69%
COCCOc1nc(-c2ccc(Cl)nc2)nc2c1CN(C(=O)c1ncn3ccccc13)CC2  remaining binding (cell-free assay; competition with immobilised ligand; 0.1 µM): 100%
Cn1c2c(Cl)c(Cl)ccc2c2cn[nH]c(=O)c21  ΔTm (thermal stability; DSF; 10 µM): 0 °C
CS(=O)(=O)N1CCCC(NC(=O)[C@H](CCC2CCCCC2)NC(=O)c2ccc(CNC(=O)c3cnc4ccccn34)cc2)C1 (stereo partly drawn)  remaining binding (cell-free assay; competition with immobilised ligand; 0.1 µM): 100%
CC(C)(C)c1nc(-c2cccc(NS(=O)(=O)c3c(F)cccc3F)c2F)c(-c2ccnc(N)n2)s1  remaining activity (enzyme activity; inhibitor; radiometric; 1 µM): 86%
CCCOc1ccc([C@@H]2[C@@H](C(=O)O)[C@H](c3ccc4c(c3)OCO4)CN2CC(=O)Nc2c(CC)cccc2CC)cc1  remaining binding (cell-free assay; competition with immobilised ligand; 1 µM): 100%
Cn1c2c(c3ccc(Cl)c(Cl)c31)C(C#N)C1(CCCC1)NC2=O (stereo not drawn)  ΔTm (thermal stability; DSF; 10 µM): -0.1 °C
CNC(=O)c1ccc(Nc2ncc(C(F)(F)F)c(NCc3nccnc3N(C)S(C)(=O)=O)n2)cc1  remaining binding (cell-free assay; competition with immobilised ligand; 0.1 µM): 80%
CN1CC(Oc2cnc(C#N)cc2-c2ccn3nc(NC(=O)C4CC4)cc3c2)C1  inhibition (enzyme activity; inhibitor; 1 µM): 0%
